# From ChEMBL document CHEMBL1157793, “Synthesis and antitumor activity of 1,5-disubstituted 1,2,4-triazoles as cis-restricted combretastatin analogues” (J Med Chem, 2010)
# The source made the active and inactive calls. No cut-off for these calls is given here.
# Assays:
# Gallus gallus = species on record: Gallus gallus; experiment: Inhibition of vascular sprouts in chick embryo aorta assessed as vascular disruption at 10 uM after 30 mins by microscopy; type: functional, tissue-based
# Method in brief: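 Aortic arches from day-14 chick embryos sliced, embedded in Matrigel with complete medium; endothelial sprouts formed over 24–48 h. Compound added at various concentrations and vascular channels imaged before and 30 min after addition.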
# HeLa [1] = experiment: Antiproliferative activity against human HeLa cells after 72 hrs by MTT assay; type: functional, cell-based
# A549 = experiment: Antiproliferative activity against human A549 cells after 72 hrs by MTT assay; type: functional, cell-based; conditions: A549, 72 h
# HL-60 = experiment: Antiproliferative activity against human HL60 cells after 72 hrs by MTT assay; type: functional, cell-based; conditions: HL-60, 72 h
# Jurkat [2] = experiment: Antiproliferative activity against human Jurkat cells after 72 hrs by MTT assay; type: functional, cell-based
# Method in brief: (§1)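 Cells seeded at 8×10^3 per well (Jurkat, HL-60, K562 in RPMI-1640; MCF7, A549, HeLa in DMEM; all with 10% FBS, penicillin/streptomycin), incubated 18 h at 37 °C, 5% CO2, then exposed to compound at varying concentrations in complete medium for 72 h.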
# MCF7 = experiment: Antiproliferative activity against human MCF7 cells after 72 hrs by MTT assay; type: functional, cell-based; conditions: MCF7, 72 h
# [3] = Inhibition of bovine brain tubulin polymerization after 20 mins by turbidimetry; set-up: species or system Bos taurus
# Method in brief: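 Bovine brain tubulin (10 µM) preincubated with varying compound concentrations in glutamate buffer at 30 °C, chilled to 0 °C, 0.4 mM GTP added, then warmed to 30 °C in spectrophotometer; assembly followed by turbidity at 350 nm.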
# Bos taurus [4] = species on record: Bos taurus; experiment: Ratio of IC50 for comberestastatin-A4 to IC50 for drug for inhibition of bovine brain tubulin polymerization after 20 mins by turbidimetry
# Bos taurus [5] = species on record: Bos taurus; experiment: Displacement of [3H]colchicine from bovine tubulin at 1 uM
# Method in brief: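 [3H]Colchicine binding inhibition measured with reaction mixtures of 1 µM tubulin, 5 µM [3H]colchicine and 1 µM test compound.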
# HeLa [6] = experiment: Cell cycle arrest in human HeLa cells assessed as increase in accumulation of cells at G2/M phase after 24 hrs by propidium iodide staining-based flow cytometry; type: functional
# Method in brief: (§2)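 5×10^5 exponentially growing cells treated with compound (7–250 nM range for 24 h; 30 nM for 24 and 48 h), collected, fixed in ice-cold 70% ethanol, lysed with buffer containing RNase A and 0.1% Triton X-100, PI-stained, and DNA content analysed by flow cytometry; phase distribution from DNA histograms. Mean ± SEM of three independent experiments.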
# HeLa [7] = experiment: Cell cycle arrest in human HeLa cells assessed as decrease in accumulation of cells at G1 phase at 7 to 250 nM after 24 hrs by propidium iodide staining-based flow cytometry; type: functional; method in brief: as §2
# HeLa [8] = experiment: Cell cycle arrest in human HeLa cells assessed as decrease in accumulation of cells at S phase at 7 to 250 nM after 24 hrs by propidium iodide staining-based flow cytometry; type: functional; method in brief: as §2
# Jurkat [9] = experiment: Cell cycle arrest in human Jurkat cells assessed as increase in accumulation of cells at G2/M phase at 7 to 250 nM after 24 hrs by propidium iodide staining-based flow cytometry; type: functional; method in brief: as §2
# Jurkat [10] = experiment: Cell cycle arrest in human Jurkat cells by accumulation of cells at G2/M phase at 7 to 250 nM after by propidium iodide staining-based flow cytometry; type: functional; conditions: TDE = time-dependent effect; method in brief: as §2
# Jurkat [11] = experiment: Cell cycle arrest in human Jurkat cells assessed as accumulation of cells at SubG1 phase at 7 to 250 nM after 24 hrs by propidium iodide staining-based flow cytometry; type: functional; method in brief: as §2
# Jurkat [12] = experiment: Induction of apoptosis in human Jurkat cells assessed as increase in annexin-V positive cells after 24 to 72 hrs by annexin-V-FITC and propidium iodide staining based flow cytometry; type: functional, cell-based
# Jurkat [13] = experiment: Induction of apoptosis in human Jurkat cells assessed as depolarization of mitochondrial membrane potential measured as annexin-V positive cells at 50 nM after 24 hrs by annexin-V-FITC and propidium iodide staining based flow cytometry (reference value: 3.0%); type: functional
# Jurkat [14] = experiment: Induction of apoptosis in human Jurkat cells assessed as depolarization of mitochondrial membrane potential measured as annexin-V positive cells at 50 nM after 48 hrs by annexin-V-FITC and propidium iodide staining based flow cytometry (reference value: 3.0%); type: functional
# Jurkat [15] = experiment: Induction of apoptosis in human Jurkat cells assessed as depolarization of mitochondrial membrane potential measured as annexin-V positive cells at 50 nM after 72 hrs by annexin-V-FITC and propidium iodide staining based flow cytometry (reference value: 3.0%); type: functional
# Jurkat [16] = experiment: Induction of apoptosis in human Jurkat cells assessed as increase in ROS production at 50 nM by HE staining based flow cytometry; type: functional, cell-based; conditions: TDE = time-dependent effect
# Method in brief: (§3)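 After 24, 48, 72 h with 50 nM compound, Jurkat cells resuspended in HBSS with 2.5 µM HE or 0.1 µM H2DCFDA, 30 min at 37 °C, washed, and read by flow cytometry (excitation 488 nm; emission 585 nm HE, 530 nm DCF). Mean ± SEM of three independent experiments.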
# Jurkat [17] = experiment: Induction of apoptosis in human Jurkat cells assessed as increase in ROS production at 50 nM by H2DCFDA staining based flow cytometry; type: functional, cell-based; conditions: TDE = time-dependent effect; method in brief: as §3
# Jurkat [18] = experiment: Induction of apoptosis in human Jurkat cells assessed as activation of caspase-3 at 50 nM by flow cytometry; type: functional, cell-based; conditions: TDE = time-dependent effect
# Method in brief: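 Jurkat cells exposed to 50 nM compound for 24, 48 and 72 h, fixed in Cytofix buffer 20 min, washed in Perm/Wash, stained 30 min with FITC-conjugated anti-human active caspase-3 fragment antibody; percentage of positive cells by flow cytometry, mean ± SEM of three experiments.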
# Jurkat [19] = experiment: Induction of apoptosis in human Jurkat cells assessed as increase in PARP cleavage at 50 nM after 24 hrs by immunoblot method; type: functional, cell-based
# Method in brief: (§4)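 Jurkat cells given 50 nM compound for varying times, washed in cold PBS, lysed on ice 30 min, cleared at 15000g, 4 °C; 20 µg protein run on 7.5–15% SDS-PAGE, blotted to PVDF, probed 2 h at room temperature with rabbit anti-PARP or anti-Bcl-2 (1:1000), peroxidase secondary, ECL detection; β-actin reprobe as loading control.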
# Jurkat [20] = experiment: Induction of apoptosis in human Jurkat cells assessed as decrease in Bcl2 expression at 50 nM after 24 to 72 hrs by immunoblot method; type: functional, cell-based; method in brief: as §4
# HUVEC [21] = experiment: Induction of apoptosis in HUVEC expressing GFP assessed as formation of membrane blebs at 0.5 uM to 10 uM after 30 mins by confocal microscopy; conditions: Homo sapiens
# HUVEC [22] = experiment: Induction of apoptosis in HUVEC expressing GFP assessed as decrease in GFP-positive cell area at 0.5 uM to 10 uM after 30 mins by confocal microscopy; set-up: scale not given: the % may be the effect or the level left
# HeLa [23] = experiment: Cell cycle arrest in human HeLa cells by accumulation of cells at G2/M phase at 30 nM after 48 hrs by propidium iodide staining-based flow cytometry (reference value: 12%)
# K562 = experiment: Antiproliferative activity against human K562 cells after 72 hrs by MTT assay; type: functional, cell-based; conditions: K562, 72 h; method in brief: as §1
IC50 (HeLa [1]) [nM],IC50 (A549) [nM],IC50 (HL-60) [nM],IC50 (Jurkat [2]) [nM],IC50 (MCF7) [nM],IC50 [3] [nM],Activity (Bos taurus [5]) [%],Compound,Activity (HeLa [6]),Activity (HeLa [7]),Activity (HeLa [8]),Activity (Jurkat [9]),Activity (Jurkat [10]),Activity (Jurkat [11]),Activity (Jurkat [12]),Activity (Jurkat [13]),Activity (Jurkat [14]),Activity (Jurkat [15]),Activity (Jurkat [16]),Activity (Jurkat [17]),Activity (Jurkat [18]),other results
15,100,20,5,50,760,86,CCOc1ccc(-c2ncnn2-c2cc(OC)c(OC)c(OC)c2)cc1,Dose-dependent effect,Active,Active,Active,tde,Active,Active,14.4%,28.4%,44.5%,tde,tde,tde,Activity (Gallus gallus): Active; Ratio IC50 (Bos taurus [4]): 2; Activity (Jurkat [19]): Active; Activity (Jurkat [20]): Active; Activity (HUVEC [21]): Active; Activity (HUVEC [22]): 30%; Activity (HeLa [23]): 70%
6,10,3,3,17,1500,75,CCOc1ccc(-c2ncnn2-c2cc(OC)c(OC)c(OC)c2)cc1Cl,Dose-dependent effect,Active,Active,Active,tde,Active,Active,Active,Active,Active,tde,tde,tde,IC50 (K562): 20 nM; Activity (Jurkat [19]): Active; Activity (Jurkat [20]): Active; Activity (HeLa [23]): 70%
